According to ChEMBL document CHEMBL1126930, “New analogues of N-(2-aminoethyl)-4-chlorobenzamide (Ro 16-6491). Some of the most potent monoamine oxidase-B inactivators” (J Med Chem, 1993):

Assay: Inhibition of mitochondrial Monoamine oxidase-B purified from bovine liver
Procedure, shortened: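 MAO-B purified from bovine liver mitochondria. Enzyme preincubated 20 min with various inactivator concentrations. 10 μL aliquots then assayed for remaining activity in 490 μL of 1 mM benzylamine hydrochloride in 50 mM Tris-HCl, pH 9.0. IC50 extrapolated from plots of percent activity remaining versus inhibitor concentration. Duplicate runs varied by 0–5%.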

Structure (SMILES) | IC50 [nM]
NCCNC(=O)c1ccc([N+](=O)[O-])cc1 | 48200
NCCNC(=O)c1ccc(I)cc1 | 170
NCCNC(=O)c1ccc(Cl)cc1 | 45
NCCNC(=O)c1cccc(F)c1 | 200
NCCNC(=O)c1ccccc1[N+](=O)[O-] | 2170
NCCNC(=O)c1cccc(Br)c1 | 52
NCCNC(=O)c1cccc(I)c1 | 37
NCCNC(=O)c1ccccc1Br | 1200
NCCNC(=O)c1cccc([N+](=O)[O-])c1 | 60
NCCNC(=O)c1ccccc1I | 61500
NCCNC(=O)c1ccccc1 | 250
NCCNC(=O)c1ccc(Cl)cn1 [LAZABEMIDE] | 30
NCCNC(=O)c1ccccc1F | 160
NCCNC(=O)c1ccc(F)cc1 | 56
NCCNC(=O)c1ccccc1Cl | 490
NCCNC(=O)c1ccc(Br)cc1 | 42
NCCNC(=O)c1cccc(Cl)c1 | 120
